Source: PubChem
MEKK3 PB1 HTS: modulators of MEKK3-MEK5 PB1 binding, primary screen, biochemical, wildtype MEKK3, multiplex bead flow cytometry, Alexa488-MEK5; Mitogen-activated protein kinase kinase kinase 3 (Homo sapiens), Q99759; bead-based flow cytometry, Alexa488-MEK5 binding to MEKK3; actives lie on both sides; 0 = blocked by unlabeled MEK5, 100 = vehicle; binding response (% of control), % at 10 µM; 290,000 compounds, 1.4% hits; AID 1529, 2009;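 active = binding response more than 3 SD above or below the average of its plate-row segment, actives on both sides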;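 also: Alexa488 bead fluorescence after subtracting the streptavidin-only scavenger bead signal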
MEKK2mut PB1 HTS: MEK5 binding signal on mutant MEKK2 PB1, primary screen, biochemical, multiplex bead flow cytometry, Alexa488-MEK5 | Alexa488-MEK5 binding to MEKK2 mutant | percent response, % at 10 µM | 290,000 compounds, 0.35% hits | AID 1530, 2009; in the data active = percent response above about 24%, passing the limit was not always enough
DSG3 Ab inh: inhibitors of pemphigus antibody binding to DSG3, primary screen, biochemical, bead-based, flow cytometry, scFv-GFP; Desmoglein-3 (Homo sapiens), P32926; DSG3-coupled beads, scFv-anti-DSG3-GFP binding; stronger effect = lower value; binding (percent of control), % at 10 µM; 310,000 compounds, 0.48% hits; AID 588358, 2011;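 active = binding more than 3 SD below its plate's average and above zero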
MEKK2wt PB1 HTS: modulators of MEK5 binding to wildtype MEKK2, primary screen, biochemical, multiplex bead flow cytometry, Alexa488-MEK5. Alexa488-MEK5 binding to MEKK2 WT; actives lie on both sides. 290,000 compounds, 1.1% hits. binding response (% of control), % at 10 µM. Mitogen-activated protein kinase kinase kinase 2 (Homo sapiens), Q9Y2U5. AID 1531, 2009; in the data active = binding response below about 67% or above about 130%
UBC13 inh: UBC13 polyubiquitin chain formation inhibitors, primary screen, biochemical, TR-FRET, uHTS. inhibition, % at 20 µM. 330,000 compounds, 0.47% hits. AID 485273, 2010; in the data active = inhibition above about 45%, passing the limit was not always enough
Apaf-1 inh: inhibitors of human Apaf-1 apoptosome, primary screen, biochemical, DEVD-Rh110 fluorescence, uHTS | Apoptotic protease-activating factor 1 (Homo sapiens), O14727 | reconstituted apoptosome caspase-3 activity | inhibition, % at 20 µM | 330,000 compounds, 0.71% hits; active = inhibition of at least 40% at 20 µM;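 also: plate controls were DMSO wells for no effect and DEVD-CHO caspase inhibitor wells for full effect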
Target sequence (O14727 whole entry, looked up): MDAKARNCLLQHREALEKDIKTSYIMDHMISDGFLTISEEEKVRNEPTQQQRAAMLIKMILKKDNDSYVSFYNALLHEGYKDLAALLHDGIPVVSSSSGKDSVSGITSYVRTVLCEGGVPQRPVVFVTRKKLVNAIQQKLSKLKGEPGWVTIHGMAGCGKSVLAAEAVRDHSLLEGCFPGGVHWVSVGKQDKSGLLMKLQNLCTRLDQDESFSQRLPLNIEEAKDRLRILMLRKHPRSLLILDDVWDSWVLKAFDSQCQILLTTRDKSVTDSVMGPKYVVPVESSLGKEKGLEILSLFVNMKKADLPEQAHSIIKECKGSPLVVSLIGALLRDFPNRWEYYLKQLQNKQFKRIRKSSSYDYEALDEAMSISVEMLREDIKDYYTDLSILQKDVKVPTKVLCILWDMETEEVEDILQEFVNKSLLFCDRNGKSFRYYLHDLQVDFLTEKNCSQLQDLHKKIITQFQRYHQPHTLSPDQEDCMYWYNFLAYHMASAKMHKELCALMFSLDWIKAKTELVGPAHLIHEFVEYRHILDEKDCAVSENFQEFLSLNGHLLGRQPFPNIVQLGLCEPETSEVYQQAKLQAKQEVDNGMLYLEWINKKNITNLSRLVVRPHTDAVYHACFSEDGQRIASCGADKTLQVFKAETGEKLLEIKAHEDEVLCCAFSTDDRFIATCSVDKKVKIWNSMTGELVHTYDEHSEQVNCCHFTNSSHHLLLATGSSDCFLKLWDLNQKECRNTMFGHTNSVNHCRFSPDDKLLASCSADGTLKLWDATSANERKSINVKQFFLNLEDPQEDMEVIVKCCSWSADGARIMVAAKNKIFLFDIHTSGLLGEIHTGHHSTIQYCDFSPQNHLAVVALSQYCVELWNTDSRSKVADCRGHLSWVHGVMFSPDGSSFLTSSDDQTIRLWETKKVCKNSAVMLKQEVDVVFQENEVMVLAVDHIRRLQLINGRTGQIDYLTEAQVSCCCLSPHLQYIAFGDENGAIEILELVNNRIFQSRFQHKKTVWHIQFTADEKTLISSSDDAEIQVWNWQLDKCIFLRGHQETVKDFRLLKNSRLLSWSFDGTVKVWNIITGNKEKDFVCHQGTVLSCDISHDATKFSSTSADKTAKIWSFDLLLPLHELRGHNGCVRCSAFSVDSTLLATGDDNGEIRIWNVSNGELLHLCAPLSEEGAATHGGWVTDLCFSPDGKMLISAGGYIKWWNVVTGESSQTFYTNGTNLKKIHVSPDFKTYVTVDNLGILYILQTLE
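Assay system – apoptosome proteins · Medium – Hepes buffer, pH 7.5 · Also added – cytochrome c with DEVD-Rh110 · Timing – 30 min compound preincubation, 50 min activation, room temperature · Detection – Rh110 fluorescence, excitation 480 nm, emission 540 nm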
MEKK2wt confirm: modulators of MEK5 binding to wildtype MEKK2, confirmation, biochemical, single concentration, multiplex bead flow cytometry; 5,900 compounds, 2.4% hits; Alexa488-MEK5 binding to MEKK2 WT; actives lie on both sides; binding response (% of control), % at 10 µM; shares compounds with MEKK3 PB1 HTS; in the data active = binding response below about 16% or above about 210%; inactive = in between
MEKK2mut-MEK5: mutant MEKK2 PB1-MEK5 binding signal retest – biochemical, single concentration, multiplex bead flow cytometry, confirmation | shares compounds with MEKK3 PB1 HTS | Alexa488-MEK5 binding to MEKK2 mutant | percent response, % at 10 µM | 5,900 compounds, 2% hits; in the data active = percent response mostly above about 71%, no sharp cut-off; inactive = mostly below about 38%;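 also: higher means compound restores mutant binding toward wildtype level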
MEKK3 confirm: MEKK3 wild-type PB1 binding to MEK5, inhibitors, confirmation, biochemical, bead multiplex flow cytometry, single concentration, wildtype; shares compounds with MEKK3 PB1 HTS; Alexa488-MEK5 binding to MEKK3; stronger effect = lower value; binding response (% of control), % at 10 µM; 5,900 compounds, 1.8% hits;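 active = binding response below 72% of control, or above a set upper limit, though filed actives all read lower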;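 also: 100% = DMSO only wells and 0% = binding blocked by excess unlabeled MEK5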
Numbers without * were called inactive; nt = not tested or not shown; [ ] = remark or other dose. Shown are actives, neighbours in structure and some others; about 3.2% of the full set was active somewhere.

SMILES	MEKK3 PB1 HTS	MEKK2mut PB1 HTS	DSG3 Ab inh	MEKK2wt PB1 HTS	UBC13 inh	Apaf-1 inh	MEKK2wt confirm	MEKK2mut-MEK5	MEKK3 confirm
O=C1C(NS(=O)(=O)c2ccccc2)=C(N2CCN(c3ccc(F)cc3)CC2)C(=O)c2ccccc21	103	4	97	101	-56	18	nt	nt	nt
Cc1ccc(C)c(N2CCN(CCCNC(=O)Cn3cccc3C(=O)c3ccccc3)CC2)c1	111	45	106	176*	30	12	129	13	104
O=C(COC(=O)/C=C/c1cccc(F)c1)Nc1ccc(Cl)cn1	115	-6	101	106	9	-11	nt	nt	nt
Cc1ccc(NC(=O)NNC(=O)c2ccc3c(c2)NC(=O)C(C)(C)O3)cc1	99	0	89	92	2	5	nt	nt	nt
Cc1[nH]c2ccccc2c1/C=N/Nc1ccccc1[N+](=O)[O-]	67*[inhibitor]	6	101	92	-107	29	119	9	96
CCOc1ccc(C(c2c(C)[nH][nH]c2=O)c2c(C)[nH][nH]c2=O)cc1OC	108	4	90	108	-11	21	nt	nt	nt
CCCn1c(N2CCN(C(=O)N3CCCCC3)CC2)nc2ccccc21	2.0*[inhibitor]	-18	100	2.0*[inhibitor]	-3	5	104	1	101
Cc1oc2c(C)c(O)ccc2c(=O)c1-c1cnn(-c2ccccc2)c1	69*[inhibitor]	-12	94	81	14	-4	97	-4	99
CN1C(=O)NC(c2ccc(O)cc2)C2=C1CN(c1ccc(O)cc1)C2=O (stereo unspecified)	147*	5	100	126	6	-2	98	-6	100
NNc1nc2ccc(Cl)cc2s1	132*	0	99	105	-2	0	106	0	103
c1ccc(COc2ccc(OCCCNC3CCCC3)cc2)cc1	108	10	98	140*	27	-6	127	17	101
Cn1c(Cc2ccccc2)nnc1SCC(=O)Nc1ccccc1	96	0	111	91	-7	-10	nt	nt	nt
Cc1c(N=O)c(-c2ccccc2)n(O)[n+]1[O-]	nt	nt	100	nt	nt	nt	nt	nt	nt
Cc1ccccc1OCCNC(=O)CNC(=O)c1ccccc1O	79*[inhibitor]	-9	95	76	4	-10	103	4	103
CCNc1nc(Oc2ccc(C(=O)OCC)cc2)nc(N2CCOCC2)n1	135*	1	nt	117	20	5	98	-1	101
COc1cc(/C=N/NC(=O)C2COc3ccccc3O2)ccc1O (stereo unspecified)	102	-3	99	96	3	-24	nt	nt	nt
O=C(CN1CCCCC1)NC(=O)NC1CCCC1	117	-1	96	104	4	-3	nt	nt	nt
Cc1ccc(N=Cc2sc(O)c3ccccc23)c(C)c1	119	7	92	135*	-34	11	113	7	109
Cc1ccc(S(=O)(=O)N2C[C@H]3N(C(=O)OC(C)C)N(C(=O)OC(C)C)C[C@H](OC(=O)Nc4c(C)noc4C)[C@@]3(O)C2)cc1	nt	nt	110	nt	nt	nt	nt	nt	nt
COCCn1c(N)c(N(Cc2ccccc2)C(=O)C(C)Oc2ccc(Br)cc2)c(=O)[nH]c1=O (stereo unspecified)	nt	nt	106	nt	nt	nt	nt	nt	nt
N#Cc1c(-c2ccc3c(c2)OCO3)csc1N	123*	6	nt	116	3	9	105	4	105
CCOC(=O)c1ccc(-n2c(C)nc3c(cnn3-c3ccc(Cl)cc3)c2=O)cc1	99	-2	104	98	1	15	nt	nt	nt
CC(C)(C)S(=O)(=O)c1cnc(-c2cnccn2)nc1N	134*	29	101	114	-11	-8	94	-6	98
CC(C)Oc1ccc(S(=O)(=O)N2CCOCC2)cc1NC(=O)c1ccc(N2CCCC2=O)cc1	104	6	107	106	2	8	nt	nt	nt
COc1ccccc1N1CCN(S(=O)(=O)c2cc(-c3cc(C)no3)ccc2C(C)C)CC1	102	-1	nt	103	-16	24	nt	nt	nt
SMILES	MEKK3 PB1 HTS	MEKK2mut PB1 HTS	DSG3 Ab inh	MEKK2wt PB1 HTS	UBC13 inh	Apaf-1 inh	MEKK2wt confirm	MEKK2mut-MEK5	MEKK3 confirm
CCc1cc2ccc(OC)cc2nc1SCC(=O)NNC(C)=O	135*	6	99	124	-1	-9	99	-1	103
CCO[C@H]1OC(C(=O)NCc2nc3ccccc3[nH]2)=C[C@@H](c2ccccc2)[C@@H]1CCCO	73	2	99	72	6	7	nt	nt	nt
CCN1CCN(C(=O)C(C)Oc2ccc(S(=O)(=O)N3CCCC3)cc2C(N)=O)CC1 (stereo unspecified)	nt	nt	109	nt	-11	3	nt	nt	nt
Cc1ccc(NC(=O)CSc2n[nH]c(C)c2[N+](=O)[O-])cc1C	131*	0	99	104	-8	7	100	2	100
Cc1cccc2sc(N(CCCN(C)C)C(=O)CCc3ccccc3)nc12	103	24	130	126	29	13	nt	nt	nt
CN(Cc1ccc(Cl)c(Cl)c1)C(=O)C1=CC=CN2CCS(=O)(=O)N=C12	nt	nt	nt	nt	4	-2	nt	nt	nt
CCC(CC)n1[nH]c(=O)cc1N	128*	11	116	124	6	-9	95	-4	98
COC(=O)C1CN(S(=O)(=O)c2cc(OC)ccc2OC)CCS1 (stereo unspecified)	102	-3	117	96	-2	1	nt	nt	nt
CCOC(=O)c1ccc(-n2c(C)nc3c(cnn3-c3ccccc3Cl)c2=O)cc1	124*	5	nt	117	-5	9	96	-7	103
CCOCCCn1c(=NC(C)=O)c(C#N)cc2c(=O)n3ccccc3nc21	109	2	100	103	8	-3	nt	nt	nt
Cc1cc(C)nc(NC(=NCCc2c[nH]c3ccccc23)NC(=O)Nc2ccccc2)n1	100	4	98	93	-7	-8	nt	nt	nt
